Reference: ChEMBL document CHEMBL5058577, “EUbOPEN Chemogenomics Library 2 (Multiplex)” (2022)

Test system: Fibroblast
Test: Multiplex assay against human fibroblast
Format: toxicity, cell-based
Summary of the method: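 Cells stained live at seeding with Hoechst33342, BioTracker Green Microtubule Cytoskeleton Dye, MitoTracker Red and Annexin V Alexa Fluor 680 were imaged on a CQ1 microscope at 37°C and 5% CO2 after compound addition. Their classification by CellPathfinder machine-learning gating ran from Hoechst high-intensity objects versus normal cells, to healthy, pyknosed or fragmented nuclei among normal cells, to mitotic or apoptotic among pyknosed cells. Tubulin, mitochondrial-mass and membrane-permeability phenotypes are per cents of healthy-nucleus cells.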

[1] = 12 h, 1 µM, compound concentration 1 uM, replicate 1
[2] = 12 h, 1 µM, compound concentration 1 uM, replicate 2
[3] = 12 h, 10 µM, compound concentration 10 uM, replicate 1
[4] = 12 h, 10 µM, compound concentration 10 uM, replicate 2
[5] = 24 h, 1 µM, compound concentration 1 uM, replicate 1
[6] = 24 h, 1 µM, compound concentration 1 uM, replicate 2
[7] = 24 h, 10 µM, compound concentration 10 uM, replicate 1
[8] = 24 h, 10 µM, compound concentration 10 uM, replicate 2
[9] = 48 h, 1 µM, compound concentration 1 uM, replicate 1
[10] = 48 h, 1 µM, compound concentration 1 uM, replicate 2
[11] = 48 h, 10 µM, compound concentration 10 uM, replicate 1
[12] = 48 h, 10 µM, compound concentration 10 uM, replicate 2

Cc1nc2ccc(Oc3ccc(F)cc3)cc2c(=O)n1C[C@H]1CCCN(C(C)C)C1.Cl
Population Apoptotic (%) [1]: 34%
Population Fragmented Nuclei (%) [1]: 19%
Population Healthy Nuclei (%) [1]: 67%
Population Hoechst High Intensity Objects (%) [1]: 5%
Population Membrane Permeable-Phenotype (%) [1]: 1%
Population Mitochondria Different-Phenotype (%) [1]: 4%
Population Mitotic Cells (%) [1]: 65%
Population Normal (%) [1]: 94%
Population Pyknosed Nuclei (%) [1]: 13%
Population Tubulin-Different-Phenotype (%) [1]: 31%
Total Cell Count [1]: 184
Population Apoptotic (%) [2]: 44%
Population Fragmented Nuclei (%) [2]: 24%
Population Healthy Nuclei (%) [2]: 47%
Population Hoechst High Intensity Objects (%) [2]: 9%
Population Membrane Permeable-Phenotype (%) [2]: 21%
Population Mitochondria Different-Phenotype (%) [2]: 8%
Population Mitotic Cells (%) [2]: 55%
Population Normal (%) [2]: 90%
Population Pyknosed Nuclei (%) [2]: 29%
Population Tubulin-Different-Phenotype (%) [2]: 70%
Total Cell Count [2]: 111
Population Apoptotic (%) [3]: 53%
Population Fragmented Nuclei (%) [3]: 19%
Population Healthy Nuclei (%) [3]: 61%
Population Hoechst High Intensity Objects (%) [3]: 4%
Population Membrane Permeable-Phenotype (%) [3]: 1%
Population Mitochondria Different-Phenotype (%) [3]: 22%
Population Mitotic Cells (%) [3]: 46%
Population Normal (%) [3]: 95%
Population Pyknosed Nuclei (%) [3]: 19%
Population Tubulin-Different-Phenotype (%) [3]: 88%
Total Cell Count [3]: 241
Population Apoptotic (%) [4]: 61%
Population Fragmented Nuclei (%) [4]: 36%
Population Healthy Nuclei (%) [4]: 44%
Population Hoechst High Intensity Objects (%) [4]: 3%
Population Membrane Permeable-Phenotype (%) [4]: 5%
Population Mitochondria Different-Phenotype (%) [4]: 25%
Population Mitotic Cells (%) [4]: 38%
Population Normal (%) [4]: 96%
Population Tubulin-Different-Phenotype (%) [4]: 80%
Total Cell Count [4]: 205
Population Apoptotic (%) [5]: 66%
Population Fragmented Nuclei (%) [5]: 17%
Population Healthy Nuclei (%) [5]: 68%
Population Hoechst High Intensity Objects (%) [5]: 3%
Population Membrane Permeable-Phenotype (%) [5]: 1%
Population Mitochondria Different-Phenotype (%) [5]: 6%
Population Mitotic Cells (%) [5]: 33%
Population Normal (%) [5]: 96%
Population Pyknosed Nuclei (%) [5]: 13%
Population Tubulin-Different-Phenotype (%) [5]: 30%
Total Cell Count [5]: 186
Population Apoptotic (%) [6]: 38%
Population Fragmented Nuclei (%) [6]: 29%
Population Healthy Nuclei (%) [6]: 50%
Population Hoechst High Intensity Objects (%) [6]: 7%
Population Membrane Permeable-Phenotype (%) [6]: 19%
Population Mitochondria Different-Phenotype (%) [6]: 17%
Population Mitotic Cells (%) [6]: 61%
Population Normal (%) [6]: 92%
Population Pyknosed Nuclei (%) [6]: 20%
Population Tubulin-Different-Phenotype (%) [6]: 73%
Total Cell Count [6]: 112
Population Apoptotic (%) [7]: 67%
Population Fragmented Nuclei (%) [7]: 27%
Population Healthy Nuclei (%) [7]: 58%
Population Hoechst High Intensity Objects (%) [7]: 3%
Population Membrane Permeable-Phenotype (%) [7]: 0%
Population Mitochondria Different-Phenotype (%) [7]: 27%
Population Mitotic Cells (%) [7]: 32%
Population Normal (%) [7]: 96%
Population Pyknosed Nuclei (%) [7]: 13%
Population Tubulin-Different-Phenotype (%) [7]: 84%
Total Cell Count [7]: 290
Population Apoptotic (%) [8]: 54%
Population Fragmented Nuclei (%) [8]: 30%
Population Healthy Nuclei (%) [8]: 52%
Population Hoechst High Intensity Objects (%) [8]: 6%
Population Membrane Permeable-Phenotype (%) [8]: 1%
Population Mitochondria Different-Phenotype (%) [8]: 29%
Population Mitotic Cells (%) [8]: 45%
Population Normal (%) [8]: 93%
Population Pyknosed Nuclei (%) [8]: 17%
Population Tubulin-Different-Phenotype (%) [8]: 87%
Total Cell Count [8]: 187
Population Apoptotic (%) [9]: 66%
Population Fragmented Nuclei (%) [9]: 25%
Population Healthy Nuclei (%) [9]: 66%
Population Hoechst High Intensity Objects (%) [9]: 3%
Population Membrane Permeable-Phenotype (%) [9]: 0%
Population Mitochondria Different-Phenotype (%) [9]: 2%
Population Mitotic Cells (%) [9]: 33%
Population Normal (%) [9]: 96%
Population Pyknosed Nuclei (%) [9]: 8%
Population Tubulin-Different-Phenotype (%) [9]: 33%
Total Cell Count [9]: 184
Population Apoptotic (%) [10]: 42%
Population Fragmented Nuclei (%) [10]: 36%
Population Healthy Nuclei (%) [10]: 44%
Population Hoechst High Intensity Objects (%) [10]: 5%
Population Membrane Permeable-Phenotype (%) [10]: 6%
Population Mitochondria Different-Phenotype (%) [10]: 13%
Population Mitotic Cells (%) [10]: 57%
Population Normal (%) [10]: 94%
Population Pyknosed Nuclei (%) [10]: 19%
Population Tubulin-Different-Phenotype (%) [10]: 68%
Total Cell Count [10]: 105
Population Apoptotic (%) [11]: 66%
Population Fragmented Nuclei (%) [11]: 23%
Population Healthy Nuclei (%) [11]: 65%
Population Hoechst High Intensity Objects (%) [11]: 9%
Population Membrane Permeable-Phenotype (%) [11]: 0%
Population Mitochondria Different-Phenotype (%) [11]: 20%
Population Mitotic Cells (%) [11]: 33%
Population Normal (%) [11]: 90%
Population Pyknosed Nuclei (%) [11]: 10%
Population Tubulin-Different-Phenotype (%) [11]: 85%
Total Cell Count [11]: 290
Population Apoptotic (%) [12]: 68%
Population Fragmented Nuclei (%) [12]: 33%
Population Healthy Nuclei (%) [12]: 53%
Population Hoechst High Intensity Objects (%) [12]: 3%
Population Membrane Permeable-Phenotype (%) [12]: 2%
Population Mitochondria Different-Phenotype (%) [12]: 19%
Population Mitotic Cells (%) [12]: 32%
Population Normal (%) [12]: 96%
Population Pyknosed Nuclei (%) [12]: 12%
Total Cell Count [12]: 201

CSCC[C@H](NC=O)C(=O)N[C@@H](CC(C)C)C(=O)N[C@@H](Cc1ccccc1)C(=O)O
Population Fragmented Nuclei (%) [1]: 18%
Population Healthy Nuclei (%) [1]: 69%
Population Mitochondria Different-Phenotype (%) [1]: 3%
Population Tubulin-Different-Phenotype (%) [1]: 26%
Total Cell Count [1]: 182
Population Fragmented Nuclei (%) [2]: 29%
Population Healthy Nuclei (%) [2]: 51%
Population Mitochondria Different-Phenotype (%) [2]: 4%
Population Tubulin-Different-Phenotype (%) [2]: 39%
Total Cell Count [2]: 175
Population Mitochondria Different-Phenotype (%) [3]: 5%
Population Tubulin-Different-Phenotype (%) [3]: 24%
Total Cell Count [3]: 112
Population Fragmented Nuclei (%) [4]: 27%
Population Healthy Nuclei (%) [4]: 39%
Population Hoechst High Intensity Objects (%) [4]: 38%
Population Membrane Permeable-Phenotype (%) [4]: 9%
Population Mitochondria Different-Phenotype (%) [4]: 3%
Population Normal (%) [4]: 61%
Population Tubulin-Different-Phenotype (%) [4]: 35%
Total Cell Count [4]: 315
Population Healthy Nuclei (%) [5]: 73%
Population Mitochondria Different-Phenotype (%) [5]: 4%
Population Tubulin-Different-Phenotype (%) [5]: 18%
Total Cell Count [5]: 173
Population Fragmented Nuclei (%) [6]: 35%
Population Healthy Nuclei (%) [6]: 46%
Population Hoechst High Intensity Objects (%) [6]: 7%
Population Mitochondria Different-Phenotype (%) [6]: 9%
Population Normal (%) [6]: 92%
Population Tubulin-Different-Phenotype (%) [6]: 43%
Total Cell Count [6]: 179
Population Fragmented Nuclei (%) [7]: 19%
Population Membrane Permeable-Phenotype (%) [7]: 3%
Population Mitochondria Different-Phenotype (%) [7]: 7%
Population Tubulin-Different-Phenotype (%) [7]: 25%
Total Cell Count [7]: 107
Population Healthy Nuclei (%) [8]: 38%
Population Hoechst High Intensity Objects (%) [8]: 32%
Population Mitochondria Different-Phenotype (%) [8]: 10%
Population Normal (%) [8]: 67%
Population Tubulin-Different-Phenotype (%) [8]: 47%
Total Cell Count [8]: 230
Population Fragmented Nuclei (%) [9]: 16%
Population Healthy Nuclei (%) [9]: 69%
Population Mitochondria Different-Phenotype (%) [9]: 1%
Population Tubulin-Different-Phenotype (%) [9]: 21%
Total Cell Count [9]: 184
Population Fragmented Nuclei (%) [10]: 36%
Population Healthy Nuclei (%) [10]: 47%
Population Mitochondria Different-Phenotype (%) [10]: 8%
Population Tubulin-Different-Phenotype (%) [10]: 54%
Total Cell Count [10]: 174
Population Fragmented Nuclei (%) [11]: 18%
Population Mitochondria Different-Phenotype (%) [11]: 4%
Population Tubulin-Different-Phenotype (%) [11]: 24%
Total Cell Count [11]: 110
Population Healthy Nuclei (%) [12]: 44%
Population Hoechst High Intensity Objects (%) [12]: 29%
Population Membrane Permeable-Phenotype (%) [12]: 4%
Population Mitochondria Different-Phenotype (%) [12]: 1%
Population Normal (%) [12]: 70%
Population Tubulin-Different-Phenotype (%) [12]: 47%
Total Cell Count [12]: 231
